The source made the active and inactive calls. No cut-off for these calls is given here.
Key:
[1] = target: T1, Polyunsaturated fatty acid lipoxygenase ALOX15 (Homo sapiens) (UniProt P16050); experiment: Activation of 15-LOX in human whole blood assessed as increase in 15-HETE production at 100 uM pre-incubated for 20 mins before stimulation with LPS and A23187 for 120 mins in presence of 2 uM […] inhibitor Zileuton by LC-MS/MS method; type: tissue-based
T1 sequence (whole entry): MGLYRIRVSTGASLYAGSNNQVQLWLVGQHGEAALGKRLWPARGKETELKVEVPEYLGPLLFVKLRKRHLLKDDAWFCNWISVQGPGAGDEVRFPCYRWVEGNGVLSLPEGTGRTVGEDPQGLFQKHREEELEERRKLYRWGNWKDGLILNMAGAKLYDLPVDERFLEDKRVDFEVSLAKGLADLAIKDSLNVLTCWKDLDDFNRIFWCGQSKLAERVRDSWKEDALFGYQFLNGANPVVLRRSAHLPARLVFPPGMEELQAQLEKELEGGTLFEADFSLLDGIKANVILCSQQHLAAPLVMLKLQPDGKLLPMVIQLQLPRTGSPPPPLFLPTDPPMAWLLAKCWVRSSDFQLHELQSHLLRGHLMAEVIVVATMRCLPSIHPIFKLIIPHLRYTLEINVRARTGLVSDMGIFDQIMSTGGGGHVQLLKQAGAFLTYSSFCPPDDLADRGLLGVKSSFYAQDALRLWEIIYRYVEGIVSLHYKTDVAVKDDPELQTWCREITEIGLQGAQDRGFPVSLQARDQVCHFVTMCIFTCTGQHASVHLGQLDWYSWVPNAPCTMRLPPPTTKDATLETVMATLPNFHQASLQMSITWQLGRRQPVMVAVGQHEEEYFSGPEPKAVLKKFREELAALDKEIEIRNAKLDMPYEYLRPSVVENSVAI
Procedure, shortened: (§1)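 Human blood preincubated 20 min at 37 °C with DMSO vehicle or compound in DMSO. LPS added at 100 μg/mL for 24 h at 37 °C, then A23187 at 20 μg/mL final. Samples frozen in liquid nitrogen at time points, lysed by freeze–thaw, with PGB2 internal standard. Analysed by C18 LC-MRM MS, negative ion. Change = control-normalized concentration minus 1, ×100%; 120 min value from AUC.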

[2] = target: T2, Prostaglandin G/H synthase 2 (Homo sapiens) (UniProt P35354); experiment: Activation of COX2 (unknown origin) assessed as PGG2 to PGH2 conversion by measuring N,N,N',N'-tetramethyl-p-phenylenediamine oxidation at 100 uM by spectrophotometry
T2 sequence (whole entry): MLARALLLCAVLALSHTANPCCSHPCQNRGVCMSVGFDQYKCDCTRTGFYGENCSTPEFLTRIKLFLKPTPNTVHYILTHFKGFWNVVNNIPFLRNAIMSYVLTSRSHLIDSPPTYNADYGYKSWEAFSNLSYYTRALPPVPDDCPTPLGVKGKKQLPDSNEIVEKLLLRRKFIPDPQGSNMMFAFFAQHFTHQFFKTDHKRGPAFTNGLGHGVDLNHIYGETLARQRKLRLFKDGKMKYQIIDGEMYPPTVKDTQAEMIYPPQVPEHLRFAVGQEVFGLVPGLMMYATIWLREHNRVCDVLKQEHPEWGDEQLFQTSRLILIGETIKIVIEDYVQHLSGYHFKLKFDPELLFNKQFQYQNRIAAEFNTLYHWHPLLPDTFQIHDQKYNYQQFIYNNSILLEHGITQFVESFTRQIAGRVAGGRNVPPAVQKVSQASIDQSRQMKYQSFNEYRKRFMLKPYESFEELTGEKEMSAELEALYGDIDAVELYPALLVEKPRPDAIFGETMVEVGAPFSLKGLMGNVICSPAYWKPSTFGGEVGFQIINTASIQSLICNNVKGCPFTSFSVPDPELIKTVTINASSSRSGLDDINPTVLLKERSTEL

[3] = target: T1, Polyunsaturated fatty acid lipoxygenase ALOX15 (Homo sapiens); experiment: Activation of 15-LOX in human whole blood assessed as reduction in TXB2 production at 100 uM pre-incubated for 20 mins before stimulation with LPS and A23187 for 120 mins in presence of 2 uM 5-LOX inhibitor Zileuton by LC-MS/MS method; type: tissue-based; procedure, shortened: as §1
[4] = target: T3, Polyunsaturated fatty acid 5-lipoxygenase (Homo sapiens) (UniProt P09917); experiment: Activation of human 5-LOX assessed as H2DCFDA oxidation at 100 uM using arachidonic acid substrate incubated for 5 mins by fluorescence assay
T3 sequence (whole entry): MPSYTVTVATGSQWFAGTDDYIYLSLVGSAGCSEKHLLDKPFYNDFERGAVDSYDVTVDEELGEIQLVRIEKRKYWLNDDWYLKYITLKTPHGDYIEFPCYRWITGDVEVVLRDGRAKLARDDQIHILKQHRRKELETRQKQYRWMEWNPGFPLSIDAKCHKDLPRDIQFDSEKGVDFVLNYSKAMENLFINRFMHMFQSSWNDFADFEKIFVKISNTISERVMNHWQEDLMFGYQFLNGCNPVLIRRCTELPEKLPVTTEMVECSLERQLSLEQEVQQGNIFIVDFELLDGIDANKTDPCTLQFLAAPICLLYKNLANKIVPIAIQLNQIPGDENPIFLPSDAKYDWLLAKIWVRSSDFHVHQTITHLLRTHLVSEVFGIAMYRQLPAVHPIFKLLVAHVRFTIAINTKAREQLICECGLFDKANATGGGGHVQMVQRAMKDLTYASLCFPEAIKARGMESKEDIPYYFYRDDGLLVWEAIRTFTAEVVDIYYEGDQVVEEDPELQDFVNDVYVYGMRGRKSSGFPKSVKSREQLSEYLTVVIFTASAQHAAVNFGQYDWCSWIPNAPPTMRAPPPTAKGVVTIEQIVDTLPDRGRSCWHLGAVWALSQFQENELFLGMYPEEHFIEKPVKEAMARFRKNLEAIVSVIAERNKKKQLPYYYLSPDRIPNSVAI
Procedure, shortened: (§2)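 Human 5-LOX activity followed as AA-driven oxidation of H2DCFDA to fluorescent dichlorofluorescein (ex 500/em 520 nm), recorded for 5 min. Compound handled as in the 15-LOX assay.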

Blood [5] = experiment: Reduction in TXB2 in production in human whole blood at 100 uM pre-incubated for 20 mins before stimulation with LPS and A23187 for 120 mins by LC-MS/MS method; type: functional; design: scale not given: the % may be the effect or the level left; procedure, shortened: as §1
[6] = target: T3, Polyunsaturated fatty acid 5-lipoxygenase (Homo sapiens); experiment: Inhibition of human 5-LOX expressed in Escherichia coli BL21-DE3 of assessed as reduction in H2DCFDA oxidation at 100 uM using arachidonic acid substrate incubated for 5 mins by fluorescence spectrophotometry; procedure, shortened: as §2
Blood [7] = experiment: Reduction in LTB4 in production in human whole blood at 100 uM pre-incubated for 20 mins before stimulation with LPS and A23187 for 120 mins by LC-MS/MS method; type: functional; design: scale not given: the % may be the effect or the level left; procedure, shortened: as §1
[8] = target: T4, Polyunsaturated fatty acid lipoxygenase ALOX15 (Homo sapiens, UniProt P16050); experiment: Binding affinity to wild-type His6-tagged human 15-LOX expressed in Escherichia coli Rosetta DE3 by SPR assay
T4 sequence (P16050 whole entry): T1 sequence (whole entry)
Procedure, shortened: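 15-LOX amine-coupled to a CM5 chip at 800 RU, 25 °C, in PBS-P pH 7.4. Compound concentrations in 5% DMSO injected serially; regenerated by buffer washing. KD from Hill fit of response units.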

CN1CCN(CC(=O)N2N=C3/C(=C/c4ccccc4)CCCC3C2c2ccccc2)CC1 (stereo not drawn)
Activity [1]: Active
Activity [2]: < 5%
Activity [3]: Active
Activity [4]: < 5%
Activity (Blood [5]): 27%
inhibition [6]: < 5%
Activity (Blood [7]): 52%
Kd [8]: 3.9 µM

Reference: ChEMBL document CHEMBL3817796, “Discovery of Novel 15-Lipoxygenase Activators To Shift the Human Arachidonic Acid Metabolic Network toward Inflammation Resolution” (J Med Chem, 2016)
